Assay outcomes deposited in PubChem BioAssay by several laboratories.
m5-HT2A agonist: mouse Htr2a agonists via beta-arrestin recruitment, primary screen, cell-based, luminescence | CHO-K1 mHTR2A beta-arrestin complementation; percent of 30 µM serotonin response | activation, % at 7.6 µM | hit rate 0.66% among 360,000;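 active = activation above a run cutoff, the mean activation of all tested compounds plus 3 SD, cut at about 14% in these data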;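 note: 0% = plate median of compound wells and 100% = 30 µM serotonin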
Target sequence (P35363 whole entry, looked up): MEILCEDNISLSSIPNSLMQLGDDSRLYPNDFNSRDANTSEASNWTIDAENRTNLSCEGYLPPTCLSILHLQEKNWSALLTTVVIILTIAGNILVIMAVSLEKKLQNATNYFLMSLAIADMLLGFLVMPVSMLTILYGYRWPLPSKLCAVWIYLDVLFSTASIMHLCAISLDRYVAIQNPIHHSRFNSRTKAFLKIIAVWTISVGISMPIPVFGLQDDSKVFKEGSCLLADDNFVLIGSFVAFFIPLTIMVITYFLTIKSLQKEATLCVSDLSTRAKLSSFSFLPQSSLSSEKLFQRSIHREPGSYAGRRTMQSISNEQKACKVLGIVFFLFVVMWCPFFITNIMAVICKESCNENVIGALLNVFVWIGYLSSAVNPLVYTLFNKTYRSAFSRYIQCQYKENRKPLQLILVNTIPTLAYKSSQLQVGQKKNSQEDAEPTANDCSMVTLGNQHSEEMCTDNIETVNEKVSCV
IMP-1 inhibitor: IMP-1 metallo-beta-lactamase inhibitors, primary screen, biochemical, epi-absorbance readout, Pseudomonas aeruginosa enzyme; purified IMP-1, nitrocefin hydrolysis, epi-absorbance fluorescence; inhibition, % at 5.6 µM; hit rate 0.45% among 290,000;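 active = inhibition above the mean plus 3 SD of all compounds in the same screening run, cut at about 4.5% in these data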;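 note: 0% = IMP-1 with DMSO and 100% = DMSO wells lacking enzyme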
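System: Purified recombinant IMP-1 metallo-beta-lactamase enzyme | Measured by: Fluorescence quenching readout, ex 480/em 530 nm | Replication: Singlicate | Incubation: 15 min preincubation plus 25 min reaction at 25 °C | Evaluation: Percent inhibition from optical density relative to buffer-blank wells | Benchmarks: DMSO with and without IMP-1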
dFosB activator: activators of delta FosB homodimer, primary screen, biochemical, fluorescence polarization, TAMRA-CDK5 oligo, single point | Protein FosB (Mus musculus), P13346 | purified delta FosB; percent of positive-control signal above neutral wells | activation, % at 25 µM | hit rate 0.99% among 340,000;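 active = mean activation above about 17%, with every replicate also reaching it, limit read from the data, passing the limit was not always enough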
VIM-2 inhibitor: VIM-2 metallo-beta-lactamase inhibitors, primary screen, biochemical, epi-absorbance readout, Pseudomonas aeruginosa enzyme; purified VIM-2, nitrocefin hydrolysis, epi-absorbance fluorescence; inhibition, % at 5.6 µM; hit rate 0.89% among 290,000; AID 1527, 2009;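 active = inhibition above the mean of all tested compounds plus 3 SD, cutoff set per screening run, cut at about 7.5% in these data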;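 note: red hydrolysis product quenches plate fluorescence so inhibitors raise well fluorescence; 0% = enzyme with DMSO and 100% = DMSO without enzyme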
OPRM1 ag: OPRM1 agonists via beta-arrestin recruitment, confirmation, counter-screen for mouse HTR2A agonist project, cell-based, luminescence, single concentration. U2OS OPRM1 beta-arrestin PathHunter; DMSO 0%, DAMGO 9.3 µM 100%. activation, % at 9.3 µM. shares compounds with m5-HT2A agonist. hit rate 5.3% among 2,300;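 active = mean activation above the mean of DMSO-only wells plus 3 SD, cut at about 0.5% in these data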
m5-HT2A ag conf: mouse HTR2A agonists, beta-arrestin recruitment, confirmation, cell-based, luminescence, CHO-K1 PathHunter, triplicate | shares compounds with m5-HT2A agonist | DMSO 0%, 30 µM serotonin 100% | activation, % at 7.6 µM | hit rate 19% among 2,300;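 active = mean activation across triplicates above the hit threshold derived in the original primary screen, cut at about 15% in these data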
Active calls of the source: *; . = no result given. The list is not random: actives were taken first. Their share in the collection is about 2.5%.

SMILES	m5-HT2A agonist	IMP-1 inhibitor	dFosB activator	VIM-2 inhibitor	OPRM1 ag	m5-HT2A ag conf
CN(C)CCN(C(=O)c1ccc2ccccc2c1)c1nc2cc3c(cc2s1)OCO3	-7	.	.	.	.	.
CN(CC(=O)Nc1cccnc1)S(=O)(=O)c1ccc(Br)cc1	17*	-2	5	0	-1	-4
OC(c1cc(-c2ccc(C(F)(F)F)cc2)nc(C(F)(F)F)c1)C1CCCCN1 (stereo not drawn)	8	-1	-194	-1	.	.
COc1ccc(NC(=O)CSc2nnc(C)s2)cc1S(=O)(=O)N1CCOCC1	3	.	-3	.	.	.
CCS(=O)(=O)c1nc(S(=O)(=O)c2ccc(C)cc2)c(N2CCCC2)s1	-9	0	-6	2	.	.
Cc1ccc(/C=C/S(=O)(=O)NCc2ccc(F)cc2)cc1	-6	-2	-4	-1	.	.
O=C1CCNc2c(Cl)cccc21	15*	-4	-6	-1	-1	2
CC1CCc2sc(C(=O)NC3CCN(Cc4ccccc4)CC3)cc2C1 (stereo not drawn)	-15	.	-14	.	.	.
CCCN1C(=O)/C(=C\C=C2/Sc3ccccc3N2CC)SC1=S	.	-1	.	3	.	.
Cc1ccc2c(cnn2C(=O)CCC(=O)NCc2ccccc2Cl)c1	19*	0	-5	-3	0	-1
Cc1ccc(S(=O)(=O)N(C)c2ccc(OC(=O)CN3C(=O)NC4(CCCC4)C3=O)cc2)cc1	4	.	-10	.	.	.
CCCCN(CC)CCNC(=O)c1ccc2c(Cl)c3c(nc2c1)CCC3	-8	-3	-13	6	.	.
Cc1cc(NC(=O)CSc2nnc(-c3ccc(S(=O)(=O)N4CCCC4)cc3)n2C)no1	18*	-2	-7	-2	-1	-5
Cc1cccc(CN2CCN(C3CN(C4CCCCC4)S(=O)(=O)C3)CC2)c1 (stereo not drawn)	3	.	.	.	.	.
OC(c1ccccc1)c1nc(-c2ccc(F)c(Cl)c2)cs1 (stereo not drawn)	-1	.	.	.	.	.
Cc1cccc(NC(=O)C2Cc3ccccc3O/C2=N\O)c1 (stereo not drawn)	16*	-2	4	-2	-1	-3
Cn1c(N)c(C(=O)COC(=O)CNC(=O)c2ccc(Cl)cc2Cl)c(=O)n(C)c1=O	14*	.	-3	.	0	-2
Cc1nnc(SCC(=O)Nc2nsc(-c3ccccc3)n2)s1	-3	-3	-3	-2	.	.
CCC1=C(Nc2ccccc2)COC1=O	1	.	.	.	.	.
OCCNc1nc2ccccc2nc1NCCO	23*	-1	-7	-2	0	1
Cc1cc(N2CCN(c3nc4ccccc4s3)CC2)n2ncnc2n1	22*	-1	-2	8.2*	0	4
CCOP(=O)(OCC)C(Nc1ccc(OC)cc1)c1ccco1 (stereo not drawn)	19*	-2	-4	0	-1	-3
O=C(CN1CCN(C(=O)c2ccccc2)CC1)NC(=O)NCCC1=CCCCC1	20*	.	0	.	-1	-3
CNc1nc2ccccc2n1CC(=O)c1ccccc1	-7	-3	-4	-2	.	.
O=C(Nc1cc2cc([N+](=O)[O-])ccc2oc1=O)c1cccs1	.	-3	.	-2	.	.
SMILES	m5-HT2A agonist	IMP-1 inhibitor	dFosB activator	VIM-2 inhibitor	OPRM1 ag	m5-HT2A ag conf
S=c1[nH]nc(C2CCCCC2)n1Cc1ccccc1	15*	-3	6	9.3*	0	-2
CCNc1nc(NCC)nc(N(C#N)C(C)C)n1	20*	-3	-1	-3	-1	-3
COC(=O)c1ccc(OCC(O)CN2CCN(C(=O)c3ccco3)CC2)c(OC)c1 (stereo not drawn)	1	-5	-9	-4	.	.
Cc1c(C2(O)CCCCC2)[nH]c2cc(C(F)(F)F)ccc12	19*	.	-10	.	1.0*	-1
CCC(CC)C(=O)NCCc1cc2ccc(C)cc2[nH]c1=O	21*	-3	-3	-4	0	-5
Cc1ccc(S(=O)(=O)NCC(=O)N2CCCCC2)cc1	14*	-3	1	-2	-1	-3
CCOC(=O)c1ccc(NC(=O)Cn2c(C)nc3c(sc(=S)n3CC)c2=O)cc1	-1	-1	12	-1	.	.
COc1ccc2c(CN3CCCCCCC3)cc(=O)oc2c1	-1	.	.	.	.	.
Cc1cc(Cl)ccc1OC(C)C(=O)NC(C)C1CCCO1 (stereo not drawn)	16*	-3	-8	-2	0	-3
Cn1nc(-c2ccc(Cl)cc2)c2cc(C(=O)N3CCCC3)sc21	22*	-5	-57	-1	0	3
O=C(Nc1cccc(-n2cnnn2)c1)c1ccco1	-8	-3	-15	-2	.	.
COc1ccc([C@H]2CC(=O)C[C@@H](CCn3cccn3)O2)cc1	9	.	.	.	.	.
Cc1nc2ccc(NS(=O)(=O)c3ccc(F)c(F)c3F)cc2s1	0	.	-5	.	.	.
O=C(O)C(Cc1ccccc1)N1C(=O)/C(=C/c2ccccc2)SC1=S (stereo not drawn)	4	-3	-4	0	.	.
COc1cc2[nH]c(C)c(-c3ccccc3)c(=O)c2cc1Cl	25*	.	.	.	-1	14*
O=C1CC2(CCN(C(=O)C(=O)c3c[nH]c4ccccc34)CC2)Oc2ccccc21	-8	-4	-16	-1	.	.
CCOc1ccc2nc(SCC(=O)Nc3ccc4[nH]c(=O)[nH]c4c3)[nH]c2c1	8	.	-3	.	.	.
COc1cc(OC)cc(-c2c(C#Cc3ccsc3)c3cc(-c4cccc5[nH]cc(C=O)c45)ccc3n2C)c1	21*	.	0	.	-1	-2
CC1CCCN(CC(O)CN2CCN(CC(O)CN3CCCC(C)C3)C(C)C2)C1 (stereo not drawn)	-5	.	2	.	.	.
O=C(O)C1CC=CCC1C(=O)NCCc1cccc(Cl)c1 (stereo not drawn)	24*	-2	1	-1	0	-1
Cc1cccc(NC(=O)c2cnc3ccccn3c2=O)c1	26*	-1	-4	-1	-1	-1
CCN1C(=O)[C@H]2[C@@H](c3ccc(OC)cc3)N3C(=O)CN(CC4CC4)C(=O)[C@@]3(C)[C@H]2C1=O	21*	-1	1	-1	0	-2
